From ChEMBL document CHEMBL4350958, “Rational Design of Short Peptide Variants by Using Kunitzin-RE, an Amphibian-Derived Bioactivity Peptide, for Acquired Potent Broad-Spectrum Antimicrobial and Improved Therapeutic Potential of Commensalism Coinfection of Pathogens” (J Med Chem, 2019)
≈ marks a conversion by molar mass, not a printed value. Where a SMILES comes first, the peptide text is derived from it.

Key:
Staphylococcus aureus [1] = test: Bactericidal activity against methicillin-resistant Staphylococcus aureus ATCC 43300 incubated for 24 hrs followed by replating on agar plate and measured after overnight incubation; format: functional; settings: ATCC 43300, 24 h, read-out: MBC>99.9
Method in brief: (§1)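 After the 24 h, 37 °C MHB microdilution MIC assay, 50 μL from each well was plated on agar and incubated overnight. MBC taken as lowest peptide concentration killing >99.9% of cells. At least three independent experiments, each with three technical replicates.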

Escherichia coli [2] = test: Antibacterial activity against Escherichia coli ATCC 25922 measured after 18 to 24 hrs in presence of ZnCl2; format: functional
Candida albicans [3] = test: Antifungal activity against Candida albicans cgmcc2.2086 measured after 48 hrs in presence of MgCl by broth microdilution method; format: functional; settings: cgmcc2.2086, 48 h
Staphylococcus aureus [4] = test: Antibacterial activity against Staphylococcus aureus ATCC 29213 measured after 18 to 24 hrs in presence of MgCl2; format: functional
Staphylococcus aureus [5] = test: Antibacterial activity against Staphylococcus aureus ATCC 29213 measured after 18 to 24 hrs in presence of ZnCl2; format: functional
Method in brief: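 MIC broth microdilution (MHB, 0.2% BSA peptide diluent, A492, 95% inhibition) run in the presence of physiological salts at final concentrations of 6 μM NH4Cl or 8 μM ZnCl2. Three independent assays, each with three technical replicates.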

Escherichia coli [6] = test: Antibacterial activity against Escherichia coli ATCC 25922 measured after 18 to 24 hrs in presence of NaCl; format: functional
Staphylococcus aureus [7] = test: Bactericidal activity against Staphylococcus aureus ATCC 25923 incubated for 24 hrs followed by replating on agar plate and measured after overnight incubation; format: functional; settings: ATCC 25923, 24 h, read-out: MBC>99.9; method in brief: as §1
Staphylococcus aureus [8] = test: Antibacterial activity against Staphylococcus aureus ATCC 29213 measured after 18 to 24 hrs in presence of CaCl2; format: functional
Pseudomonas aeruginosa = test: Antibacterial activity against Pseudomonas aeruginosa ATCC 27853 measured after 24 hrs; format: functional; settings: ATCC 27853, 24 h
Method in brief: (§2)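 Broth microdilution adapted from NCCLS. Mid-log bacteria were diluted in MHB to a final (0.5–1) × 10^5 CFU mL−1. Peptides were serially diluted in 0.2% BSA and mixed with an equal volume of cells. After 24 h at 37 °C, MIC was read at A492 as the lowest concentration inhibiting 95% of growth. At least three independent experiments, each with three technical replicates.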

Candida tropicalis = test: Antifungal activity against Candida tropicalis cgmcc2.1975 measured after 48 hrs by broth microdilution method; format: functional; settings: cgmcc2.1975, 48 h
Method in brief: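 Modified CLSI M27-A2 microdilution. Yeast colonies were diluted in MOPS-buffered RPMI 1640 to a final (0.5–1) × 10^3 CFU mL−1 and mixed with an equal volume of peptide serially diluted in 0.2% BSA. After 48 h at 28 °C, MIC was read at A492 as the lowest concentration inhibiting 95% of growth. At least three independent experiments, each with three technical replicates.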

[9] = Bactericidal activity against Salmonella pullorum ATCC 7913 incubated for 24 hrs followed by replating on agar plate and measured after overnight incubation; format: functional, Salmonella enterica subsp. enterica serovar Pullorum; settings: Salmonella enterica, ATCC 7913, 24 h; read-out: MBC>99.9
Method in brief: (§3)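 Mid-log bacteria diluted in MHB to (0.5–1) × 10^5 CFU/mL and mixed 1:1 with peptide serially diluted in 0.2% BSA. After 24 h at 37 °C, 50 μL of each mixture was plated on agar and incubated overnight. MBC taken as the lowest concentration killing >99.9% of cells. At least three independent experiments, each with three technical replicates.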

[10] = Therapeutic index, ratio of MHC10 for hemolytic activity in human RBC to MIC95 against Candida albicans cgmcc2.2086; format: toxicity; settings: human red blood cells (erythrocytes), read-out: TI
Method in brief: (§4)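 Therapeutic index = MHC divided by MIC. MHC is the lowest concentration giving >10% lysis of human RBC (1 h, 37 °C, 1-128 µM, A576). MIC is 95% growth inhibition by broth microdilution: bacteria in MHB 24 h at 37 °C; Candida in MOPS-buffered RPMI 1640 at (0.5–1) × 10^3 CFU mL−1, 48 h at 28 °C.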

Salmonella typhimurium = test: Antibacterial activity against Salmonella typhimurium C7731 measured after 24 hrs; format: functional, Salmonella enterica subsp. enterica serovar Typhimurium; settings: Salmonella enterica, C7731, 24 h; method in brief: as §2
Candida albicans [11] = test: Antifungal activity against Candida albicans cgmcc2.2086 measured after 48 hrs in presence of FeCl by broth microdilution method; format: functional; settings: cgmcc2.2086, 48 h
Escherichia coli [12] = test: Antibacterial activity against Escherichia coli ATCC 25922 measured after 24 hrs; format: functional; settings: ATCC 25922, 24 h; method in brief: as §2
[13] = Conformational stability in pH 7.4 sodium phosphate buffer assessed as absorption spectra at minimum dichroic band at 35 uM by CD spectra analysis; format: physicochemical; settings: pH 7.4, 35 µM
Method in brief: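 CD spectra from 190 to 250 nm of peptide at 35 μM in 10 mM PBS, 30 mM SDS micelles or 50% TFE, recorded in a 1.0-mm quartz cell. Ellipticity was converted to mean residue ellipticity. Three independent scans, each averaged over more than 3 runs.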

[14] = Therapeutic index, ratio of MHC10 for hemolytic activity in human RBC to MIC95 against Staphylococcus aureus ATCC 29213; format: toxicity; settings: human red blood cells (erythrocytes), read-out: TI; method in brief: as §4
[15] = tested on: Staphylococcus epidermidis; test: Antibacterial activity against Staphylococcus epidermidis ATCC 12228 measured after 24 hrs; format: functional; settings: ATCC 12228, 24 h; method in brief: as §2
Escherichia coli [16] = test: Antibacterial activity against Escherichia coli K88 measured after 24 hrs; format: functional; settings: K88, 24 h; method in brief: as §2
Escherichia coli [17] = test: Antibacterial activity against Escherichia coli UB1005 measured after 24 hrs; format: functional; settings: UB1005, 24 h; method in brief: as §2
Escherichia coli [18] = test: Antibacterial activity against Escherichia coli ATCC 25922 measured after 18 to 24 hrs in presence of MgCl2; format: functional
Escherichia coli [19] = test: Bactericidal activity against Escherichia coli K88 incubated for 24 hrs followed by replating on agar plate and measured after overnight incubation; format: functional; settings: K88, 24 h, read-out: MBC>99.9; method in brief: as §3
[20] = tested on: Staphylococcus epidermidis; test: Bactericidal activity against Staphylococcus epidermidis ATCC 12228 incubated for 24 hrs followed by replating on agar plate and measured after overnight incubation; format: functional; settings: ATCC 12228, 24 h, read-out: MBC>99.9; method in brief: as §3
[21] = Therapeutic index, ratio of MHC10 for hemolytic activity in human RBC to MIC95 against methicillin-resistant Staphylococcus aureus ATCC 43300; format: toxicity; settings: human red blood cells (erythrocytes), read-out: TI; method in brief: as §4
Candida albicans [22] = test: Antifungal activity against Candida albicans cgmcc2.2086 measured after 48 hrs in presence of KCl by broth microdilution method; format: functional; settings: cgmcc2.2086, 48 h
[23] = Therapeutic index, ratio of MHC10 for hemolytic activity in human RBC to MIC95 against Candida parapsilosis cgmcc2.3989; format: toxicity; settings: human red blood cells (erythrocytes), read-out: TI; method in brief: as §4

| Molecule | MIC95 (Escherichia coli [2]) [µM] | MIC95 (Candida albicans [3]) [µM] | MIC95 (Staphylococcus aureus [4]) [µM] | MIC95 (Staphylococcus aureus [5]) [µM] | MIC95 (Escherichia coli [6]) [µM] | MIC95 (Staphylococcus aureus [8]) [µM] | MIC95 (Pseudomonas aeruginosa) [µM] | MIC95 (Candida tropicalis) [µM] | selectivity ratio [10] | MIC95 (Salmonella typhimurium) [µM] | MIC95 (Candida albicans [11]) [µM] | MIC95 (Escherichia coli [12]) [µM] | Wavelength of minimum CD band [13] [nm] | selectivity ratio [14] | MIC95 [15] [µM] | MIC95 (Escherichia coli [16]) [µM] | MIC95 (Escherichia coli [17]) [µM] | MIC95 (Escherichia coli [18]) [µM] | selectivity ratio [21] | MIC95 (Candida albicans [22]) [µM] | further results |
| --- | --- | --- | --- | --- | --- | --- | --- | --- | --- | --- | --- | --- | --- | --- | --- | --- | --- | --- | --- | --- | --- |
| H-AARIILRTRFR-NH2 | 8 | > 128 | 32 | 16 | > 128 | 64 | > 128 | 32 | 4 | 16 | > 128 | 8 | 200 | 16 | 16 | 4 | 4 | 128 | 16 | > 128 | MBC (Staphylococcus aureus [1]): 32 µM; MBC (Staphylococcus aureus [7]): 32 µM; MBC [9]: 16 µM; MBC (Escherichia coli [19]): 8 µM; MBC [20]: 32 µM; selectivity ratio [23]: 4 |
| H-AARIILRNRFR-NH2 | 32 | > 128 | > 128 | > 128 | 128 | > 128 | > 128 | > 128 | 2 | 32 | > 128 | 32 | 200 | 2 | > 128 | 32 | 16 | 128 | 2 | > 128 | MBC [9]: 32 µM; MBC (Escherichia coli [19]): 64 µM; selectivity ratio [23]: 2 |
| CC[C@H](C)[C@H](NC(=O)[C@H](CCCCN)NC(=O)[C@H](C)NC(=O)[C@H](C)N)C(=O)N[C@H](C(=O)N[C@@H](CC(C)C)C(=O)N[C@@H](CC(N)=O)C(=O)N1CCC[C@H]1C(=O)N[C@@H](CCCCN)C(=O)N[C@@H](Cc1ccccc1)C(=O)N[C@@H](CCCNC(=N)N)C(=O)N[C@@H](CS)C(=O)N[C@@H](CCCCN)C(=O)N[C@@H](C)C(=O)N[C@@H](C)C(=O)N[C@@H](Cc1ccccc1)C(=O)N[C@@H](CS)C(N)=O)[C@@H](C)CC (H-AAKIILNPKFRCKAAFC-NH2) | 64 | > 128 | > 128 | > 128 | > 128 | > 128 | > 128 | > 128 | 0.25 | > 128 | > 128 | 32 (≈ 60.6 µg/mL) | 200 | 0.3 | > 128 | 32 (≈ 60.6 µg/mL) | 64 (≈ 121 µg/mL) | 64 | 0.3 | > 128 | MBC (Staphylococcus aureus [7]): > 128 µM; MBC [9]: > 128 µM; MBC (Escherichia coli [19]): 64 µM (≈ 121 µg/mL); selectivity ratio [23]: 0.25 |
| H-AARIILRPRFR-NH2 | 32 | > 128 | > 128 | > 128 | 128 | > 128 | > 128 | > 128 | 2 | 16 | > 128 | 16 | 200 | 2 | > 128 | 16 | 8 | 64 | 2 | > 128 | MBC [9]: 64 µM; MBC (Escherichia coli [19]): 32 µM; selectivity ratio [23]: 2 |
| H-AARIILRDRFR-NH2 | > 128 | > 128 | > 128 | > 128 | > 128 | > 128 | > 128 | > 128 | 2 | > 128 | > 128 | ≥ 128 | 200 | 2 | > 128 | > 128 | > 128 | > 128 | 2 | > 128 | selectivity ratio [23]: 2 |
